{"data": "Experimental data collected from several papers", "mode": "inhibitor", "PDE2A": "cGMP-dependent 3',5'-cyclic phosphodiesterase (PDE2A, Homo sapiens, UniProt O00408)", "gag-pol reverse transcriptase": "Gag-Pol polyprotein, reverse transcriptase (gag-pol, Human immunodeficiency virus 1, UniProt P03366)", "gyrA": "DNA gyrase subunit A (gyrA, Escherichia coli K-12, UniProt P0AES4)", "PRMT6": "Protein arginine N-methyltransferase 6 (PRMT6, Homo sapiens, UniProt Q96LA8)", "EP300": "Histone acetyltransferase p300 (EP300, Homo sapiens, UniProt Q09472)", "note": "Protocols differ between the studies behind these lines."}
{"SMILES": "COc1ncc(CNc2c(CO)cnc3c(C4CC4)cc(C#N)cc23)cc1Cl", "target": "PDE2A", "test": "enzyme activity", "IC50 [µM]": "> 10"}
{"SMILES": "CCCC(CCC)C(=O)O", "target": "Aldo-keto reductase family 1 member A1 (AKR1A1, Homo sapiens, UniProt P14550)", "test": "enzyme activity, absorbance", "setting": "pH 6.2", "IC50 [µM]": 53.2}
{"SMILES": "N#C/C(=C\\c1cccn1S(=O)(=O)c1ccccc1)S(=O)(=O)c1ccccc1", "target": "Protein phosphatase methylesterase 1 (Homo sapiens, UniProt Q9Y570)", "test": "enzyme activity", "IC50 [µM]": "> 20"}
{"SMILES": "Cc1cc(C)cc(S(=O)(=O)c2c(C(=O)NCCNS(=O)(=O)c3ccccc3)[nH]c3ccc(Cl)cc23)c1", "target": "gag-pol reverse transcriptase", "test": "enzyme activity, ELISA", "IC50 [µM]": 0.055}
{"SMILES": "N#Cc1ccc(Nc2nc(N)cc(Oc3ccc(-c4ccc(C#N)c(C#N)c4)cc3)n2)cc1", "target": "gag-pol reverse transcriptase", "test": "enzyme activity", "IC50 [µM]": 0.77}
{"SMILES": "CNC(=O)c1ccccc1Nc1cc(Nc2cc(C)c(C3CCN(CCCCCCNC(=O)COc4cccc5c4C(=O)N(C4CCC(=O)NC4=O)C5=O)CC3)cc2OC(C)C)ncc1C(F)(F)F (centres unmarked)", "target": "Protein-tyrosine kinase 2-beta (PTK2B, Homo sapiens, UniProt Q14289)", "test": "enzyme activity", "IC50 [µM]": 0.296}
{"SMILES": "CC(C)Oc1c(NC(=O)c2ccc(NC(=O)[C@H](CC(N)=O)NC(=O)c3ccc(NC(=O)c4ccc([N+](=O)[O-])c5cccnc45)cc3)cc2)ccc(C(=O)Nc2ccc(C(=O)O)cc2)c1O", "target": "gyrA", "test": "enzyme activity", "IC50 [µM]": 0.3}
{"SMILES": "Cc1cc(C)cc(S(=O)(=O)c2c(C(=O)NCCCCNS(=O)(=O)c3ccccc3)[nH]c3ccc(Cl)cc23)c1", "target": "gag-pol reverse transcriptase", "test": "enzyme activity, ELISA", "IC50 [µM]": 0.13}
{"SMILES": "N#Cc1ccc(Nc2nc(N)cc(Oc3ccc(-c4ccc(C#N)cc4)c(Cl)c3)n2)cc1", "target": "gag-pol reverse transcriptase", "test": "enzyme activity", "IC50 [µM]": 0.04}
{"SMILES": "Cc1cc(C)cc(S(=O)(=O)c2c(C(=O)NCCCNS(=O)(=O)c3ccc(F)cc3)[nH]c3ccc(Cl)cc23)c1", "target": "gag-pol reverse transcriptase", "test": "enzyme activity, ELISA", "IC50 [µM]": 0.1}
{"SMILES": "N#Cc1ccc(Nc2nc(N)cc(Oc3ccc(-c4ccc(C#N)cc4)c(C#N)c3)n2)cc1", "target": "gag-pol reverse transcriptase", "test": "enzyme activity", "IC50 [µM]": 0.09}
{"SMILES": "CN1CCN(c2ccc(Nc3ncc4cc(C#N)c(=O)n(C5CCCC5)c4n3)cc2)CC1", "target": "Serine/threonine-protein kinase WNK2 (WNK2, Homo sapiens, UniProt Q9Y3S1)", "test": "enzyme activity", "IC50 [µM]": "> 10"}
{"SMILES": "N#Cc1ccc(Nc2nc(N)cc(Oc3ccc(-c4cccc(F)c4)cc3)n2)cc1", "target": "gag-pol reverse transcriptase", "test": "enzyme activity", "IC50 [µM]": 0.33}
{"SMILES": "COC(=O)C1CCN(C(=O)Cc2ccc(NCc3cnc4nc(N)nc(N)c4n3)cc2)CC1", "target": "Cytochrome P450 2C19 (CYP2C19, Homo sapiens, UniProt P33261)", "test": "enzyme activity, luciferase", "IC50 [µM]": 7.76}
{"SMILES": "COc1cc(/C=C2\\SC(=O)NC2=O)cc(F)c1OCCNc1nc2c(cnn2C2CCCC2)c(=O)[nH]1", "target": "PDE2A", "test": "enzyme activity", "IC50 [µM]": 0.167}
{"SMILES": "COc1ccc(S(=O)(=O)NCCCCCNC(=O)c2[nH]c3ccc(Cl)cc3c2S(=O)(=O)c2cc(C)cc(C)c2)cc1", "target": "gag-pol reverse transcriptase", "test": "enzyme activity, ELISA", "IC50 [µM]": 0.16}
{"SMILES": "N#Cc1ccc(Nc2nc(N)cc(Oc3ccc(-c4ccccc4F)cc3)n2)cc1", "target": "gag-pol reverse transcriptase", "test": "enzyme activity", "IC50 [µM]": 0.26}
{"SMILES": "CCCCN1/C(=C/C=C/c2sc3ccc(Br)cc3[n+]2CCCC)Sc2ccc(Br)cc21", "target": "PRMT6", "test": "enzyme activity, radiometric", "IC50 [µM]": 3.15}
{"SMILES": "COc1ccc(C2=NN(C3CCCCCC3)C(=O)[C@@H]3CC=CC[C@H]23)cc1-c1ccc(C(N)=O)cc1 (relative stereo)", "target": "PDE2A", "test": "enzyme activity", "IC50 [µM]": 3.98}
{"SMILES": "Cc1cc(C)cc(S(=O)(=O)c2c(C(=O)NCCNS(=O)(=O)c3cccc(F)c3)[nH]c3ccc(Cl)cc23)c1", "target": "gag-pol reverse transcriptase", "test": "enzyme activity, ELISA", "IC50 [µM]": 0.083}
{"SMILES": "NC(=O)c1ccc[n+]([C@@H]2O[C@H](COP(=O)([O-])OP(=O)(O)OC[C@H]3O[C@@H](n4cnc5c(N)ncnc54)[C@H](O)[C@@H]3O)[C@@H](O)[C@H]2O)c1", "target": "Protein mono-ADP-ribosyltransferase PARP12 (PARP12, Homo sapiens, UniProt Q9H0J9)", "test": "enzyme activity", "IC50 [µM]": 73}
{"SMILES": "Cc1cc(C)cc(S(=O)(=O)c2c(C(=O)NCCNS(=O)(=O)c3cccs3)[nH]c3ccc(Cl)cc23)c1", "target": "gag-pol reverse transcriptase", "test": "enzyme activity, ELISA", "IC50 [µM]": 0.14}
{"SMILES": "CC(C)Oc1c(NC(=O)c2ccc(NC(=O)[C@H](CC(N)=O)NC(=O)c3ccc(NC(=O)c4ccc(C#N)nc4)cc3)cc2)ccc(C(=O)Nc2ccc(C(=O)O)cc2)c1O", "target": "gyrA", "test": "enzyme activity", "IC50 [µM]": 0.5}
{"SMILES": "Cc1cc(/C=C/C#N)cc(C)c1Nc1ccnc(Nc2ccc(C#N)cc2)n1", "target": "gag-pol reverse transcriptase", "test": "enzyme activity", "IC50 [µM]": 0.014}
{"SMILES": "COc1ccc2c(Oc3ccc4c(C(=O)Nc5ccccc5N)cccc4c3)ccnc2c1", "target": "Insulin-like growth factor 1 receptor (IGF1R, Homo sapiens, UniProt P08069)", "test": "enzyme activity", "IC50 [µM]": "> 0.5"}
{"SMILES": "CC(C)Oc1c(NC(=O)c2ccc(NC(=O)[C@H](CC(N)=O)NC(=O)c3ccc(NC(=O)c4cccc([N+](=O)[O-])c4)cc3)cc2)ccc(C(=O)Nc2ccc(C(=O)O)cc2)c1O", "target": "gyrA", "test": "enzyme activity", "IC50 [µM]": 2.2}
{"SMILES": "COc1ccc(S(=O)(=O)ON=C2C=C(C)C(=O)C(C)=C2)cc1", "target": "EP300", "test": "enzyme activity, radiometric", "IC50 [µM]": 128}
{"SMILES": "CC(C)Oc1c(NC(=O)c2ccc(NC(=O)[C@H](CC(N)=O)NC(=O)c3ccc(NC(=O)c4cc(=O)c(O)c[nH]4)cc3)cc2)ccc(C(=O)Nc2ccc(C(=O)O)cc2)c1O", "target": "gyrA", "test": "enzyme activity", "IC50 [µM]": 3.6}
{"SMILES": "N#Cc1ccc(Nc2nc(N)cc(Oc3ccc(-c4ccc(C#N)cc4)cc3C(F)(F)F)n2)cc1", "target": "gag-pol reverse transcriptase", "test": "enzyme activity", "IC50 [µM]": 0.07}
{"SMILES": "CC(C)Oc1c(NC(=O)c2ccc(NC(=O)[C@H](CC(N)=O)NC(=O)c3cccc(-c4cccc(C#N)c4)c3)cc2)ccc(C(=O)Nc2ccc(C(=O)O)cc2)c1O", "target": "gyrA", "test": "enzyme activity", "IC50 [µM]": "> 50"}
{"SMILES": "CC1(C)C(/C=C/C=C2/N(CCCc3ccccc3)c3ccc(Cl)cc3C2(C)C)=[N+](CCCc2ccccc2)c2ccc(Cl)cc21", "target": "PRMT6", "test": "enzyme activity, radiometric", "IC50 [µM]": 1.66}
{"SMILES": "Cc1cc(C)cc(S(=O)(=O)c2c(C(=O)NCCCCNS(=O)(=O)c3cccs3)[nH]c3ccc(Cl)cc23)c1", "target": "gag-pol reverse transcriptase", "test": "enzyme activity, ELISA", "IC50 [µM]": 0.19}
{"SMILES": "CC(C)Oc1c(NC(=O)c2ccc(NC(=O)[C@H](CC(N)=O)NC(=O)c3ccc(NC(=O)c4ccc(N)cc4)cc3)cc2)ccc(C(=O)Nc2ccc(C(=O)O)cc2)c1O", "target": "gyrA", "test": "enzyme activity", "IC50 [µM]": 26.8}
{"SMILES": "Cc1cc(C)cc(S(=O)(=O)c2c(C(=O)NCCCCCNS(=O)(=O)c3cccs3)[nH]c3ccc(Cl)cc23)c1", "target": "gag-pol reverse transcriptase", "test": "enzyme activity, ELISA", "IC50 [µM]": 0.22}
{"SMILES": "N#Cc1ccc(Nc2nc(N)cc(Oc3ccc(-c4ccc(C#N)c(F)c4)cc3F)n2)cc1", "target": "gag-pol reverse transcriptase", "test": "enzyme activity", "IC50 [µM]": 0.07}
{"SMILES": "CC(C)Oc1c(NC(=O)c2ccc(NC(=O)[C@H](CC(N)=O)NC(=O)c3ccc(NC(=O)c4ccc(C#N)cc4)cc3)cc2)ccc(C(=O)Nc2ccncc2)c1O", "target": "gyrA", "test": "enzyme activity", "IC50 [µM]": 0.9}
{"SMILES": "CCCS(=O)(=O)Nc1ccc(F)c(C(=O)c2c[nH]c3ncc(Br)cc23)c1F", "target": "Dual specificity mitogen-activated protein kinase kinase 6 (MAP2K6, Homo sapiens, UniProt P52564)", "test": "enzyme activity, ADP detection", "IC50 [µM]": 2.5}
{"SMILES": "CCCCCCCCCCCCCCCc1cccc(O)c1C(=O)O", "target": "EP300", "test": "enzyme activity, radiometric", "IC50 [µM]": "> 200"}
{"SMILES": "CC(C)Oc1c(NC(=O)c2ccc(NC(=O)[C@H](CC(N)=O)NC(=O)c3ccc(NC(=O)CCc4ccc(C#N)cc4)cc3)cc2)ccc(C(=O)Nc2ccc(C(=O)O)cc2)c1O", "target": "gyrA", "test": "enzyme activity", "IC50 [µM]": 1}
{"SMILES": "COc1ccc(-c2oc3ncnc(NCc4ccccc4)c3c2-c2ccc(OC)cc2)cc1", "target": "Receptor tyrosine-protein kinase erbB-2 (ERBB2, Homo sapiens, UniProt P04626)", "test": "enzyme activity, radiometric", "IC50 [µM]": 4.6}
{"SMILES": "O=C(Nc1ccn(Cc2ccc(O)cc2C(F)(F)F)n1)c1c(F)cccc1F", "target": "5-hydroxytryptamine receptor 3A (HTR3A, Homo sapiens, UniProt P46098)", "test": "ion current", "IC50 [µM]": "> 10"}
